Results gathered from unrelated publications.
Protocols differ between the studies behind these lines.
RET V804L: Proto-oncogene tyrosine-protein kinase receptor Ret (RET, Homo sapiens, UniProt P07949, V804L)
RET M918T: Proto-oncogene tyrosine-protein kinase receptor Ret (RET, Homo sapiens, UniProt P07949, M918T)
RET V804M: Proto-oncogene tyrosine-protein kinase receptor Ret (RET, Homo sapiens, UniProt P07949, V804M)
RET: Proto-oncogene tyrosine-protein kinase receptor Ret (RET, Homo sapiens, UniProt P07949)

SMILES	target	read-out	technique	concentration	remaining binding
Cc1cc(C)c(-n2ccn3nc(-c4cccnc4)cc23)cc1NC(=O)c1cc(C#N)cc(S(F)(F)(F)(F)F)c1	RET V804L	cell-free assay	competition with immobilised ligand	0.1 µM	93.6%
CN(C)c1nccc(-c2cnn3ncccc23)n1	RET M918T	binding	–	1 µM	97%
CNC(=O)[C@@H]1CC[C@@H](n2c(-c3ccc4cnccc4c3)nc3ccc(C(=O)NCc4cccc(C(N)=O)c4)cc32)C1	RET V804M	binding	competition with immobilised ligand	1 µM	100%
CCN1CCN(Cc2ccc(C(=O)Nc3ccc(C)c(Oc4ccc5c(c4)CC(=O)N5)c3)cc2C(F)(F)F)CC1	RET V804M	binding	competition with immobilised ligand	1 µM	67%
O=C(Nc1c[nH]nc1C(=O)NC1CCNCC1)c1cc(F)cc(F)c1	RET V804M	binding	competition with immobilised ligand	1 µM	99%
F[C@@H]1CCN(c2nccc(-c3cnn4ncccc34)n2)C1	RET V804L	binding	–	1 µM	100%
CN1CCN(c2ccc(Nc3nccc(-c4cccc([N+](=O)[O-])c4)n3)cc2C(F)(F)F)CC1	RET M918T	binding	–	10 µM	34%
COc1ccnn2ncc(-c3ccnc(N(C)C)n3)c12	RET	binding	–	1 µM	100%
O=C(c1ccc(Nc2ncc(Cl)c(-c3cc4ccccc4s3)n2)cc1)N1CCC(N2CCCC2)CC1	RET M918T	binding	competition with immobilised ligand	1 µM	13%
CN(CCCC(F)(F)F)c1nccc(-c2cnn3ncccc23)n1	RET V804L	binding	–	1 µM	100%
COc1cnc(Nc2cccc(S(N)(=O)=O)c2)nc1N1CCN(c2ccccc2)CC1	RET	binding	competition with immobilised ligand	1 µM	64%
CN(C)c1ncc(F)c(-c2cnn3ncccc23)n1	RET V804L	binding	–	1 µM	91%
COCCOc1nc(-c2ccc(Cl)nc2)nc2c1CN(C(=O)c1ncn3ccccc13)CC2	RET V804M	cell-free assay	competition with immobilised ligand	0.1 µM	89%
O=C(NCCCN1CCOCC1)c1ccc(Nc2nccc(-c3cc4ccccc4s3)n2)cc1	RET	binding	competition with immobilised ligand	1 µM	55%
COc1cc(-c2cn(C3CCc4ccccc4N(CC(F)(F)F)C3=O)nn2)ccc1-n1ccc(C)n1 (stereo not drawn)	RET V804M	cell-free assay	competition with immobilised ligand	1 µM	100%
C[C@@H]1CN(c2ccc3ncc(-c4ccc5[nH]nc(C6CC6)c5c4)n3n2)C[C@H](C)O1	RET	binding	competition with immobilised ligand	0.5 µM	61%
O=C(N[C@H]1CCCCC/C=C\C2C[C@@]2(C(=O)O)NC(=O)[C@@H]2C[C@@H](Oc3ccncc3)CN2C1=O)OC1CCCC1 (stereo partly drawn)	RET	binding	competition with immobilised ligand	1 µM	94%
Cc1cnc(Nc2ccc(C(=O)N3CCC(N4CCCC4)CC3)cc2)nc1-c1cc2ccccc2s1	RET	binding	competition with immobilised ligand	1 µM	12%
O=C1NC(c2ccccn2)Sc2ccccc21 (stereo not drawn)	RET V804M	cell-free assay	competition with immobilised ligand	1 µM	86%
c1cnn2ncc(-c3ccnc(N4CCC45COC5)n3)c2c1	RET	binding	–	1 µM	97%
O=C(Nc1cccnn1)N1CCC(=Cc2cccc(Oc3ccc(C(F)(F)F)cn3)c2)CC1	RET V804M	cell-free assay	competition with immobilised ligand	1 µM	100%
c1cncc(-c2cccc(Nc3nccc(NC4CCCCC4)n3)c2)c1	RET M918T	binding	competition with immobilised ligand	10 µM	2.1%
CS(=O)(=O)NCC[C@H](NC(=O)c1cncc2c1cnn2-c1ccc(F)cc1)c1ccnc(S(C)(=O)=O)c1	RET	cell-free assay	competition with immobilised ligand	1 µM	91%
N[C@H]1CCN(c2nccc(-c3cnn4ncccc34)n2)C1	RET	binding	–	1 µM	51%
